Laboratory results reported in ChEMBL document CHEMBL4033790, “Design and Synthesis of Novel Deuterated Ligands Functionally Selective for the γ-Aminobutyric Acid Type A Receptor (GABAAR) α6 Subtype with Improved Metabolic Stability and Enhanced Bioavailability” (J Med Chem, 2018).
Values after ≈ are worked out from the molar mass of the structure shown. Active and inactive are the calls of the source. The rule behind the calls is not given here.

Tests used:
[1] = Drug level in mouse liver microsomes treated with 7-Methoxy-2-(6-methoxy-d3-pyridin-3-yl)-2,5-dihydro-3Hpyrazolo[4,3-c]quinolin-3-one after 60 mins by LC-MS analysis; assay type: ADME; details: 1 h
[2] = Drug level in human liver microsomes treated with 7-Methoxy-2-(6-methoxy-d3-pyridin-3-yl)-2,5-dihydro-3Hpyrazolo[4,3-c]quinolin-3-one after 60 mins by LC-MS analysis; assay type: ADME; details: 1 h
[3] = Drug level in human liver microsomes treated with 7-Methoxy-d3-2-(6-methoxypyridin-3-yl)-2,5-dihydro-3Hpyrazolo[4,3-c]quinolin-3-one after 60 mins by LC-MS analysis; assay type: ADME; details: 1 h
[4] = Drug level in mouse liver microsomes treated with 7-Methoxy-d3-2-(6-methoxypyridin-3-yl)-2,5-dihydro-3Hpyrazolo[4,3-c]quinolin-3-one after 60 mins by LC-MS analysis; assay type: ADME; details: 1 h
[5] = Drug level in mouse liver microsomes treated with 7-Methoxy-2-(4-methoxy-d3-phenyl)-2,5-dihydro-3H-pyrazolo-[4,3-c]quinolin-3-one after 60 mins by LC-MS analysis; assay type: ADME; details: 1 h
[6] = Drug level in human liver microsomes treated with 7-Methoxy-2-(4-methoxy-d3-phenyl)-2,5-dihydro-3H-pyrazolo-[4,3-c]quinolin-3-one after 60 mins by LC-MS analysis; assay type: ADME; details: 1 h
[7] = Drug level in mouse liver microsomes treated with 7-Methoxy-d3-2-(4-methoxyphenyl)-2,5-dihydro-3H-pyrazolo-[4,3-c]quinolin-3-one after 60 mins by LC-MS analysis; assay type: ADME; details: 1 h
[8] = Drug level in human liver microsomes treated with 7-Methoxy-d3-2-(4-methoxyphenyl)-2,5-dihydro-3H-pyrazolo-[4,3-c]quinolin-3-one after 60 mins by LC-MS analysis; assay type: ADME; details: 1 h
Mus musculus = test: Neurotoxicity in Swiss Webster mouse assessed as induction of motor impairment at 40 mg/kg administered via oral gavage measured after 10 to 60 mins by rotarod method; assay type: toxicity, organism-based; details: in vivo
Outline: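 Female mice were given a single oral gavage dose of 40 mg/kg, either in 50% PBS/40% propylene glycol/10% DMSO or, for poorly soluble compounds, in 2% polyethylene glycol plus 2.5% hydroxymethyl cellulose. Rotarod performance was tested 10, 30 and 60 min after dosing, with diazepam 5 mg/kg as positive control.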

[9] = target: GABA A receptor alpha-4/beta-3/gamma-2 (Homo sapiens) (UniProt P18507+P28472+P48169); test: Positive allosteric modulation of GABA-A receptor alpha4beta3gamma2 (unknown origin) expressed in Xenopus laevis oocytes assessed as potentiation of EC3 GABA induced currents up to 1 uM at -60 mV holding potential by electrophysiological method relative to GABA; assay type: cell-based
Outline: (§1)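 Stage 5–6 defolliculated Xenopus oocytes were injected with 2.5 ng total mRNA per oocyte: α1, α2, α3 or α5 with β3 and γ2 at 1:1:5, and α4 or α6 with β3 and γ2 at 3:1:5. Oocytes were kept ≥36 h at 18 °C in NDE medium before recording. Compounds were co-applied with GABA titrated to EC3-5 for each oocyte. Curves were fitted with the Hill equation; mean ± SEM from ≥3 oocytes across two batches.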

[10] = Aqueous solubility of the compound in DI water at pH 7 after 2 hrs by LC-MS analysis; assay type: physicochemical; details: buffer, pH 7, 2 h
Outline: (§2)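 10 mg compound dissolved in 2 mL DMAC; 10 μL of this added to 2 mL DI water (pH 7, sonicated) or 2 mL 0.01 M aq HCl (pH 2), held 2 h at 37 °C. Filtered through 0.45 micron filter, then quantified by LC-MS in SIM mode against calibration curves of standards in DMAC (n = 5); n=3.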

[11] = Solubility of the compound in 0.01M HCl at pH 2 after 2 hrs by LC-MS analysis; assay type: physicochemical; details: buffer, pH 2, 2 h; outline: as §2
[12] = target: GABA-A receptor; alpha-3/beta-3/gamma-2 (Homo sapiens) (UniProt P18507+P28472+P34903); test: Positive allosteric modulation of GABA-A receptor alpha3beta3gamma2 (unknown origin) expressed in Xenopus laevis oocytes assessed as potentiation of EC3 GABA induced currents up to 1 uM at -60 mV holding potential by electrophysiological method relative to GABA; assay type: cell-based; outline: as §1
[13] = Metabolic stability in mouse liver microsomes assessed as parent compound remaining at 10 uM after 60 mins by LC-MS analysis; assay type: ADME, microsome; details: read-out: Stability
Outline: (§3)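 The 60 min samples of the microsomal incubation (10 μM compound, human or mouse liver microsomes at 0.5 mg/mL, NADPH regenerating system, 37 °C) were analysed by LC-MS. Detection used SIM mode with dual ESI/APCI ionization, calibrated to the retention times and masses of the parent and its O-demethylated metabolites. Peak intensities were measured.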

[14] = target: GABA-A receptor; alpha-2/beta-3/gamma-2 (Homo sapiens) (UniProt P18507+P28472+P47869); test: Positive allosteric modulation of GABA-A receptor alpha2beta3gamma2 (unknown origin) expressed in Xenopus laevis oocytes assessed as potentiation of EC3 GABA induced currents up to 1 uM at -60 mV holding potential by electrophysiological method relative to GABA; assay type: cell-based; outline: as §1
[15] = target: GABA-A receptor; alpha-1/beta-3/gamma-2 (Homo sapiens) (UniProt P14867+P18507+P28472); test: Positive allosteric modulation of GABA-A receptor alpha1beta3gamma2 (unknown origin) expressed in Xenopus laevis oocytes assessed as potentiation of EC3 GABA induced currents up to 1 uM at -60 mV holding potential by electrophysiological method relative to GABA; assay type: cell-based; outline: as §1
Rattus norvegicus = species on record: Rattus norvegicus; test: Displacement of [3H]-flunitrazepam from rat brain GABA-A receptor benzodiazepine site […] at 10 uM after 60 to 90 mins by scintillation counting; details: tested as the 2H-labelled form
[16] = target: Voltage-gated inwardly rectifying potassium channel KCNH2 (Homo sapiens, UniProt Q12809); test: Displacement of [3H]-dofetilide from human ERG expressed in HEK cell membranes at >10 uM after 60 to 90 mins by scintillation counting
[17] = Metabolic stability in human liver microsomes assessed as parent compound remaining at 10 uM after 60 mins by LC-MS analysis; assay type: ADME, microsome; details: read-out: Stability; outline: as §3
Liver = test: Half life in human liver microsomes at 10 uM by LC-MS/MS analysis; assay type: ADME, microsome
Outline: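 Compound at 10 μM final was preincubated 5 min at 37 °C with NADPH regenerating system in phosphate buffer, pH 7.4. Human or mouse liver microsomes (0.5 mg/mL protein) were added to start the reaction. Samples were taken at 0 (no microsomes) and 10–60 min and measured by LC-MS/MS against an internal standard. Half-life = 0.693/k, with k the slope of ln peak-area ratio versus time. Three experiments, each in duplicate.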

[18] = target: GABA-A receptor; alpha-5/beta-3/gamma-2 (Homo sapiens) (UniProt P18507+P28472+P31644); test: Positive allosteric modulation of GABA-A receptor alpha5beta3gamma2 (unknown origin) expressed in Xenopus laevis oocytes assessed as potentiation of EC3 GABA induced currents up to 1 uM at -60 mV holding potential by electrophysiological method relative to GABA; assay type: cell-based; outline: as §1
[19] = target: GABA-A receptor; alpha-6/beta-3/gamma-2 (Homo sapiens) (UniProt P18507+P28472+Q16445); test: Positive allosteric modulation of GABA-A receptor alpha6beta3gamma2 (unknown origin) expressed in Xenopus laevis oocytes assessed as potentiation of EC3 GABA induced currents at 30 uM at -60 mV holding potential by electrophysiological method relative to GABA; assay type: cell-based; outline: as §1
[20] = target: Mu-type opioid receptor (Homo sapiens) (UniProt P35372); test: Displacement of [3H]-DAMGO from human recombinant MOR expressed in HEK293 cells at 10 uM after 60 to 90 mins by scintillation counting; assay type: cell-based; details: tested as the 2H-labelled form
[21] = target: T1, 5-hydroxytryptamine receptor 2C (Homo sapiens) (UniProt P28335); test: Displacement of [3H]-mesulergine from human recombinant 5HT2C receptor expressed in HEK293T cells at 10 uM after 60 to 90 mins by scintillation counting; assay type: cell-based; details: HEK-293T, tested as the 2H-labelled form
T1 sequence (whole entry): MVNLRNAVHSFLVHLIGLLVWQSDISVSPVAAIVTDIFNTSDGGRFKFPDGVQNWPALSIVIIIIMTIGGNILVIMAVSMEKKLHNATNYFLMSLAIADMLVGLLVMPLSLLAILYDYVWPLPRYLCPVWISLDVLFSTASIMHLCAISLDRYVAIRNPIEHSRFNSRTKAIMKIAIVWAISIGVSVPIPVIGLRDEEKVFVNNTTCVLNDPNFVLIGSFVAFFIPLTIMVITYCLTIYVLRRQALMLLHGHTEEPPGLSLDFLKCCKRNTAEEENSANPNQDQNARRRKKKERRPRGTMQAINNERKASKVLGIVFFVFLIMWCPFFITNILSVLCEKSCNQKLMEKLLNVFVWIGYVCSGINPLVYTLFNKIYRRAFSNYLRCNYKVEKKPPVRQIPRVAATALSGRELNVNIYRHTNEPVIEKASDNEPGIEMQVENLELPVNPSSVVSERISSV

[22] = target: 5-hydroxytryptamine receptor 7 (Homo sapiens) (UniProt P34969); test: Displacement of [3H]-LSD from human recombinant 5HT7 receptor expressed in HEK293 cells at 10 uM after 60 to 90 mins by scintillation counting; assay type: cell-based; details: tested as the 2H-labelled form
[23] = target: 5-hydroxytryptamine receptor 2B (Homo sapiens) (UniProt P41595); test: Displacement of [3H]-LSD from human recombinant 5HT2B receptor expressed in HEK293 cells at 10 uM after 60 to 90 mins by scintillation counting; assay type: cell-based; details: tested as the 2H-labelled form
5-hydroxytryptamine receptor 2B (Homo sapiens), sequence (P41595 whole entry): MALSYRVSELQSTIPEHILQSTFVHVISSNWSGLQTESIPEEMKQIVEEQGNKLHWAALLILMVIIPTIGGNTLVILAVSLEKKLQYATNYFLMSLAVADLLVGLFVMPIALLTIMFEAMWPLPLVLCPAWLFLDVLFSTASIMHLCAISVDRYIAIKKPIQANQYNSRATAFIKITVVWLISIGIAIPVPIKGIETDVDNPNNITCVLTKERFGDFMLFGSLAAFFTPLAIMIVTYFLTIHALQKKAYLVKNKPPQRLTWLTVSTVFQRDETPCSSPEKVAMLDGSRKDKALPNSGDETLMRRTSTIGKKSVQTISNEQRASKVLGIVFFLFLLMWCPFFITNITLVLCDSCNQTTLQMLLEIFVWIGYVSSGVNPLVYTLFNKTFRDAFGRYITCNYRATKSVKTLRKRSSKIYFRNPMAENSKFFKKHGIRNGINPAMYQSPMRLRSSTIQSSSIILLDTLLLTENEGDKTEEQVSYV

Voltage-gated inwardly rectifying potassium channel KCNH2, sequence (Q12809 whole entry): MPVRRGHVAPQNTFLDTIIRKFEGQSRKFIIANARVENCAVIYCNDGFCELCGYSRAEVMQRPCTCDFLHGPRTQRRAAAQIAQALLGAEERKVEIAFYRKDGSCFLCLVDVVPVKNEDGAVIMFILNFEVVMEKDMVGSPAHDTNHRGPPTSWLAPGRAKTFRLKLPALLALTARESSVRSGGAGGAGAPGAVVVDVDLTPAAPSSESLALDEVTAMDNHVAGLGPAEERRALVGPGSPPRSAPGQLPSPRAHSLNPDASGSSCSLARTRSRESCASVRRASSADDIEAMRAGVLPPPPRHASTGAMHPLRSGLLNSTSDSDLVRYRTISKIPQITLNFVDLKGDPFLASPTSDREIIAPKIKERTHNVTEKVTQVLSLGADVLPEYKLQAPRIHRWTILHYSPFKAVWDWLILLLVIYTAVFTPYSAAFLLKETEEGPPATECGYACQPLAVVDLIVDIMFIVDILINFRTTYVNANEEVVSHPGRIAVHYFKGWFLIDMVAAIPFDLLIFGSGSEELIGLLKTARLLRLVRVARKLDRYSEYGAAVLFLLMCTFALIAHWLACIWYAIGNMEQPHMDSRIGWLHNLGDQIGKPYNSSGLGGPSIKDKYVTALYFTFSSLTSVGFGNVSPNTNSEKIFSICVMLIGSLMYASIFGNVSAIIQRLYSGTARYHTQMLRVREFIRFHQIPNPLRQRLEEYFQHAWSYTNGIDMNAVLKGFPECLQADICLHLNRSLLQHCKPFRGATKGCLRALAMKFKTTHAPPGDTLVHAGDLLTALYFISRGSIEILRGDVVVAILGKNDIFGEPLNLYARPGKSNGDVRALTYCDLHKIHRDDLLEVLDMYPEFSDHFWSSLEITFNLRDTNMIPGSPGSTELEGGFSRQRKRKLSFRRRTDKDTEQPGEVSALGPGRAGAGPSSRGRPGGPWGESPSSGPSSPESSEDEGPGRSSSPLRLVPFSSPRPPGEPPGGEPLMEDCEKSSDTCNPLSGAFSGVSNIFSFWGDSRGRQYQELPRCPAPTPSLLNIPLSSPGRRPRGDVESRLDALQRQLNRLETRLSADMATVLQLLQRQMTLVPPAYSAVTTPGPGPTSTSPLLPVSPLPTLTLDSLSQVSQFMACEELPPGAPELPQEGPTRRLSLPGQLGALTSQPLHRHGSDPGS
Mu-type opioid receptor (Homo sapiens), sequence (P35372 whole entry): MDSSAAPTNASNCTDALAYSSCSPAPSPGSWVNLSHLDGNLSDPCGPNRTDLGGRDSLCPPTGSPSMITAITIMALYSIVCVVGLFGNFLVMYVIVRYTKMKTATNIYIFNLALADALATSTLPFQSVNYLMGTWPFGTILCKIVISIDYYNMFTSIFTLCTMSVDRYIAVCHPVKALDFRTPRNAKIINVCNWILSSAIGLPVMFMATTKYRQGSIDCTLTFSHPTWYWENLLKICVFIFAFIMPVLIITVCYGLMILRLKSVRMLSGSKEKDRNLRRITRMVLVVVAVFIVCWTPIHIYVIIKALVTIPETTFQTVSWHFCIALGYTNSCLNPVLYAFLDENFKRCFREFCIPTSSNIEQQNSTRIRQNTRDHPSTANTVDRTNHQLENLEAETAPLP
5-hydroxytryptamine receptor 7 (Homo sapiens), sequence (P34969 whole entry): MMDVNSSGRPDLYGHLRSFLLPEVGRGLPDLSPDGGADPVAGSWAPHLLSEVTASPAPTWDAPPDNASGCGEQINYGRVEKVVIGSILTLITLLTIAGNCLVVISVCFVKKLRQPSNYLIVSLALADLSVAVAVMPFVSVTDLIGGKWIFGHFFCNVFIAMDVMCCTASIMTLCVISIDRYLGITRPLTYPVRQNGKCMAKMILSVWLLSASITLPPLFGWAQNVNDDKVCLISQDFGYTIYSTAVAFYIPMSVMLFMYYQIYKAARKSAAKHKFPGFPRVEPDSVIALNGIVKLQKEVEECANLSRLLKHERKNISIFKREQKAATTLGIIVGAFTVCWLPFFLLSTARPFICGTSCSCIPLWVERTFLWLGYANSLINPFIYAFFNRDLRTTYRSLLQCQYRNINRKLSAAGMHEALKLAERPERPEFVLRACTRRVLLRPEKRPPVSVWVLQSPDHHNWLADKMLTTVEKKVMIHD

For `[2H]C([2H])([2H])Oc1ccc(-n2nc3c4ccc(O)cc4[nH]cc-3c2=O)cn1`, the Drug metabolism [1] was “Metabolite_Detected” and the Drug metabolism [2] was “Metabolite_Detected”.
With `COc1ccc2c3nn(-c4ccc(O)nc4)c(=O)c-3c[nH]c2c1` the Drug metabolism [1] was “Metabolite_Detected” and the Drug metabolism [2] was “Metabolite_Detected”.
In the case of `O=c1c2c[nH]c3cc(O)ccc3c-2nn1-c1ccc(O)nc1`, the Drug metabolism [3] is reported as “Metabolite_Detected”, the Drug metabolism [1] is reported as “Metabolite_Detected” and the Drug metabolism [2] is reported as “Metabolite_Detected”. The Drug metabolism [4] was “Metabolite_Detected”.
For `COc1ccc(-n2nc3c4ccc(O)cc4[nH]cc-3c2=O)cn1`, the Drug metabolism [3] was “Metabolite_Detected” and the Drug metabolism [4] was “Metabolite_Detected”.
For `[2H]C([2H])([2H])Oc1ccc2c3nn(-c4ccc(O)nc4)c(=O)c-3c[nH]c2c1`, the Drug metabolism [3] was “Metabolite_Detected” and the Drug metabolism [4] was “Metabolite_Detected”.
With `COc1ccc2c3nn(-c4ccc(O)cc4)c(=O)c-3c[nH]c2c1` the Drug metabolism [5] was “Metabolite_Detected” and the Drug metabolism [6] was “Metabolite_Detected”.
With `COc1ccc(-n2nc3c4ccc(O)cc4[nH]cc-3c2=O)cc1` the Drug metabolism [7] was “Metabolite_Detected” and the Drug metabolism [8] was “Metabolite_Detected”.
With `COc1cccc(-n2nc3c4cc(Cl)ccc4[nH]cc-3c2=O)c1` the Activity (Mus musculus) was “Non-Toxic”, the Activity [9] was less than 0% and the solubility [10] was 6.8 µM (≈ 2.22 µg/mL). It also gave a solubility [11] of 2.6 µM (≈ 0.847 µg/mL), an Activity [12] of less than 0% and a remaining at 1 h, 10 µM [13] of 59.8%. For the same molecule, the Activity [14] was less than 0%, the Activity [15] was less than 0% and the inhibition (Rattus norvegicus) was “Active”. The “inhibition (INH)” value [16] was “Not Active”, the remaining at 1 h, 10 µM [17] was 81.4% and the t1/2 (Liver) was 3.4 h. The Activity [18] was less than 0%, the Activity [19] was 400% and the Activity ([19]; tested as the 2H-labelled form) was “inactive”.
With `O=c1c2c[nH]c3cc(O)ccc3c-2nn1-c1ccc(O)cc1` the Drug metabolism [5] was “Metabolite_Detected”, the Drug metabolism [6] was “Metabolite_Detected” and the Drug metabolism [7] was “Metabolite_Detected”. For the same molecule, the Drug metabolism [8] was “Metabolite_Detected”.
In the case of `[2H]C([2H])([2H])Oc1ccc2c3nn(-c4ccc(O)cc4)c(=O)c-3c[nH]c2c1`, the Drug metabolism [7] is reported as “Metabolite_Detected” and the Drug metabolism [8] is reported as “Metabolite_Detected”.
In the case of `[2H]C([2H])([2H])Oc1ccc(-n2nc3c4ccc(O)cc4[nH]cc-3c2=O)cc1`, the Drug metabolism [5] is reported as “Metabolite_Detected” and the Drug metabolism [6] is reported as “Metabolite_Detected”.
In the case of `COc1ccc(-n2nc3c4ccc(Br)cc4[nH]cc-3c2=O)cc1`, the Activity (Mus musculus) is reported as “Non-Toxic”, the Activity [9] is reported as less than 0% and the solubility [10] is reported as 8.3 µM (≈ 3.07 µg/mL). The solubility [11] was 3.3 µM (≈ 1.22 µg/mL), the Activity [12] was less than 0% and the inhibition [20] was “Active”. The inhibition [21] was “Active”, the inhibition [22] was “Active” and the remaining at 1 h, 10 µM [13] was 69%. The Activity [14] was less than 0%, the Activity [15] was less than 0% and the inhibition (Rattus norvegicus) was “Active”. The “inhibition (INH)” value [16] was “Not Active”, the remaining at 1 h, 10 µM [17] was 66.9% and the t1/2 (Liver) was 1.7 h. For the same molecule, the Activity [18] was less than 0%, the Activity [19] was 900% and the Activity ([19]; tested as the 2H-labelled form) was “inactive”. The inhibition [23] was “Active”.
